Measurements: ChEMBL document CHEMBL1121837, “Synthesis and antischistosomal activity of certain pyrazolo[1,5-a]pyrimidines” (1981)

System: Schistosoma mansoni
Assay: In vitro antischistosomal activity, minimum active concentration to cause severe damage or death of worms at 96 hr against Schistosoma mansoni
Assay type: functional
Method in brief: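 Adult S. mansoni pairs (Puerto Rican strain, 46-day infection, recovered from mice) incubated at 37 °C, 2.0 mL medium per pair, in serumless medium with 50 µg/mL gentamycin sulfate. Compound dissolved in DMSO, final DMSO ≤1%. Worms examined by inverted microscope at intervals up to 96 h, when the final reading was taken.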

| SMILES | MAC [µg/mL] |
| --- | --- |
| Cc1cc(O)n2nc(-c3ccccc3)cc2n1 | 100 |
| Cc1cccc(-c2cnn3c(O)cc(C)nc23)c1 | 100 |
| Cc1cccc(-c2cnn3c(O)cc(-c4ccccc4)nc23)c1 | 1 |
| Cc1cc(=S)n2nccc2n1C | >100 |
| Cc1cc(O)n2nc(-c3cccc(Cl)c3)cc2n1 | >100 |
| COc1cc(-c2cc3nc(C)cc(S)n3n2)cc(OC)c1OC | 1 |
| CCn1ccc(=S)n2nccc12 | 100 |
| Cc1cc(S)n2ncc(-c3ccccc3)c2n1 | 1 |
| Cn1ccc(=S)n2nc(-c3ccccc3)cc12 | 10 |
| Cc1cc(S)n2nc(-c3ccccc3)cc2n1 | 1 |
| CCOC(=O)c1cnn2c(S)cc(C)nc12 | 10 |
| Cc1cc(O)n2ncc(-c3ccccc3)c2n1 | 100 |
| Cc1cccc(-c2cnn3c(S)cc(C)nc23)c1 | 100 |
| Oc1ccnc2c(-c3ccccc3)cnn12 | 100 |
| COc1cc(-c2cc3nc(-c4ccccc4)cc(O)n3n2)cc(OC)c1OC | >100 |
| Sc1ccnc2c(-c3ccccc3)cnn12 | 1 |
| CCCn1ccc(=S)n2nc(-c3ccccc3)cc12 | 10 |
| COc1cc(-c2cc3nc(C)cc(O)n3n2)cc(OC)c1OC | >100 |
| Sc1ccnc2cc(-c3ccccc3)nn12 | 1 |
| CCn1ccc(=O)n2nccc12 | >100 |

| SMILES | MAC [µg/mL] |
| --- | --- |
| Cc1cc(S)n2ncc(-c3ccc(Cl)cc3)c2n1 | 100 |
| CCOC(=O)c1cnn2c(O)cc(-c3ccccc3)nc12 | >100 |
| Oc1cc(-c2ccccc2)nc2cc(-c3ccccc3)nn12 | >100 |
| Cc1cc(=O)n2nccc2n1C | 100 |
| Sc1ccnc2ccnn12 | 1 |
| Cc1cc(S)n2nccc2n1 | 3.2 |
| Oc1cc(-c2ccccc2)nc2c(-c3ccc(Cl)cc3)cnn12 | 100 |
| CCCn1ccc(=O)n2nc(-c3ccccc3)cc12 | 100 |
| Cn1ccc(=O)n2nccc12 | >100 |
| Sc1cc(-c2ccccc2)nc2ccnn12 | 1 |
| Oc1cc(-c2ccccc2)nc2c(-c3ccccc3)cnn12 | 10 |
| Cn1c(-c2ccccc2)cc(=O)n2nc(-c3ccccc3)cc12 | 100 |
| Cn1ccc(=S)n2nccc12 | >100 |
| Oc1cc(-c2ccccc2)nc2ccnn12 | >100 |
| Sc1cc(-c2ccccc2)nc2cc(-c3ccccc3)nn12 | 1 |
| Cc1cccc(-c2cnn3c(S)ccnc23)c1 | 0.32 |
| Cc1cccc(-c2cnn3c(O)ccnc23)c1 | 100 |
| O=c1cc(-c2ccccc2)[nH]c2cc(-c3cccc(Cl)c3)nn12 | >100 |
| Oc1ccnc2cc(-c3ccccc3)nn12 | >100 |
| Cn1ccc(=O)n2nc(-c3ccccc3)cc12 | >100 |
